Bioassay records deposited in PubChem BioAssay by Broad Institute.
Hits are enriched below; roughly 2.3% of the tested compounds scored in any of these assays.
PDI inh: PDI (human) enzyme inhibition | P07237 | PDI insulin aggregation turbidity, A650, 90 min | inhibition, % at 10 µM | hit rate 0.052% among 350,000;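 active means mean inhibition across replicates of 30% or more, whatever share of single replicates reach that level; inconclusive means mean inhibition below 30% while every single replicate reaches 30%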
Target sequence (P07237 whole entry, looked up): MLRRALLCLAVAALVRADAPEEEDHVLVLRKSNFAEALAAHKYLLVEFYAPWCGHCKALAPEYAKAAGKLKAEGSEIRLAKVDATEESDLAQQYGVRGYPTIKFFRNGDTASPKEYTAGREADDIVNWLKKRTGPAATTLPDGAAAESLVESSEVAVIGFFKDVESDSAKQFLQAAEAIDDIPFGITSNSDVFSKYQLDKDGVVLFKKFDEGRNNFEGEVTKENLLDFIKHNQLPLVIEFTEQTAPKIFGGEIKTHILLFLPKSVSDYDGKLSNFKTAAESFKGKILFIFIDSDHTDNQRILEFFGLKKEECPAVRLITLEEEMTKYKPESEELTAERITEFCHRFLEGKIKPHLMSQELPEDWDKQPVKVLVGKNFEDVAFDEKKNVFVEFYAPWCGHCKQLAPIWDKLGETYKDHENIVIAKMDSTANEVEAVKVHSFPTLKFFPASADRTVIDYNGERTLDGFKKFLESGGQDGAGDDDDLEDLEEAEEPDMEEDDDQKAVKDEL
C2C12 statin: suppression of simvastatin myotoxicity; C2C12 myotubes + simvastatin, ATP luminescence, 48 h; scaled: DMSO 0, geranylgeraniol control 100; hit rate 0.78% among 330,000; rescue of ATP level, % at 7.49 µM;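 active means mean ATP rescue above about 67%, or every replicate alone reaching that limit, limit read from the data, passing the limit was not always enough; inconclusive means no clear call, values can overlap the other calls; inactive means mean under the limit and some replicate under it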;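 further: myotubes were challenged with 10 µM simvastatin during compound exposure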
ERp5 block: ERp5 (human) disulfide isomerase inhibition; ERp5 insulin aggregation, absorbance 650 nm, 90 min; hit rate 0.05% among 350,000; inhibition, % at 9.99 µM; Q15084;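 active means mean replicate inhibition above about 25%, with every replicate also reaching it, limit read from the data, passing the limit was not always enough; inconclusive means only one of those two criteria met; inactive means neither criterion met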
CFTR F508del cor: correctors of CFTR F508del function in bronchial epithelial cells; CFBE cells, YFP halide quenching; stimulated with forskolin plus potentiator P3; % fluorescence drop versus neutral controls; activity (quench increase), % at 7.58 µM; hit rate 0.36% among 350,000; AID 720511;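 active means mean added fluorescence quench of at least 8% versus neutral control, with both replicates also reaching 8%; inconclusive means only one of the mean or replicate conditions met; inactive means mean below 8% and not both replicates reaching 8%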;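 further: cells transiently co-express mutant CFTR-F508del with the halide-sensitive YFP; corrector assay measuring rescue of mutant channel to the surface after 24 h compound exposure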
DENV2 CPE rescue: inhibitors of DENV2 cytopathic effect. DENV2-infected cells, cytopathic effect rescue, plate reader. CPE inhibition, % at 9.99 µM. hit rate 1.7% among 350,000. AID 651640; in the data active means CPE inhibition above about 20%, passing the limit was not always enough; inconclusive means no clear call, values can overlap the other calls; tested in BHK-21 cells
Cneo AK release: causes C. neoformans cell lysis | adenylate kinase release luminescence, 4 h; normalised: neutral wells 0, clomiphene wells 100 | AID 651654 | hit rate 0.2% among 360,000 | lysis activity, % at 15 µM;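 active means mean lysis activity across replicates of at least 80%, whatever share of replicates individually reach that level; inactive means mean lysis activity below 80%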
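Signal: Adenylate kinase release luminescence | Assay system: Log-phase Cryptococcus neoformans yeast cells | Input: Cells at 5 × 10^6 per mL | Buffer or medium: Fresh YPD growth medium | Compound: Single dose | Schedule: Static 4 h at 37 °C with compound, 1 h detection | Controls: Clomiphene | Read-out: Luminescence rise reflecting yeast cell lysis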
Numbers stand for hits; n = inactive; u = inconclusive; x = no result given; ! = a repeat was not active.

SMILES | PDI inh | C2C12 statin | ERp5 block | CFTR F508del cor | DENV2 CPE rescue | Cneo AK release
COC(=O)C1=C(c2ccc(OC(F)(F)F)cc2)C[C@@H]2CC[C@H]1N2C(=O)N1CCCCC1 | n | n | n | n | 48 | n
O=C(NCc1cccnc1)Nc1ccccc1Cl | n | n | n | n | n | n
Cn1cc[n+](C)c1P(=S)(c1ccccc1)c1ccccc1 | n | n | n | n | n | n
CC1(C)N(O)C2CCCCC2N1O (stereo not drawn) | n | 107 | x | x | x | n
ClC1=C(Cl)C2(Cl)C3C(Cl)C=CC3C1(Cl)C2(Cl)Cl (stereo not drawn) | x | n | n | n | 28 | n
O=C(Cc1cccnc1)N1CCCCN2[C@H](CO)[C@@H](c3ccc(/C=C/c4ccccc4)cc3)[C@H]2C1 | x | x | n | n | n | n
C=CCOC(=O)C1=C(C)OC(N)=C(C#N)C12C(=O)N(CN1CCOCC1)c1ccccc12 (stereo not drawn) | n | 111 | x | x | x | n
O=C(O)[C@H]1[C@H](CO)[C@H]2Cn3c(ccc(-c4ccncc4)c3=O)[C@@H]1N2C(=O)C1CCCCC1 | x | n | n | n | n | n
COC(=O)[C@H]1[C@H](CO)[C@H]2Cn3c(ccc(-c4ccccc4)c3=O)[C@@H]1N2S(=O)(=O)c1ccccc1C | x | n | n | n | n | n
Cc1ccc(OC(=O)N(C)C[C@H]2OCc3ccccc3-c3c(n(C)c4ccccc34)C(=O)N([C@H](C)CO)C[C@H]2C)cc1 | x | x | n | n | n | x
O=C(Cc1ccccn1)N1CCCCN2[C@H](CO)[C@@H](c3ccc(C#Cc4ccccc4)cc3)[C@H]2C1 | x | x | n | n | n | n
Cc1cc(=O)oc2cc(OCC(=O)N3CCC(C(=O)O)(c4ccccc4)CC3)ccc12 | x | n | n | n | 75 | n
Cc1ccc2c(C)c3ccc4ccccc4c3c[n+]2c1 | n | n | n | 9.2 | n | x
C/C(=N\N1CCCCCC1)c1c(O)n(-c2ccc(Cl)cc2)c(=O)[nH]c1=O | n | n | n | n | n | n
CN1CCN(c2nccc3c2ncn3C)CC1 | n | 101 | x | x | x | n
Cc1ccc(N)cc1N | x | n | n | n | 66 | n
CC(=NCc1cccnc1)c1c(O)n(C2CCCCC2)c(=O)[nH]c1=O | n | 113 | x | x | x | n
COc1ccc(Oc2cc(NC(=O)c3nn(C)cc3[N+](=O)[O-])cc([N+](=O)[O-])c2)cc1 | n | 97 | n | n | n | n
O=P(Nc1ccccc1)(Nc1ccccc1)Oc1cccc(Cl)c1 | n | 97 | n | x | x | n
CCOc1ccc(-n2c(CC)nc3ccccc3c2=O)cc1 | n | 131 | n | n | n | n
Cc1ccc(N)c(N)c1 | x | n | n | n | n | n
Cc1cc(=O)oc2cc(OCC(=O)N3CCN(Cc4ccccc4)CC3)ccc12 | n | n | n | n | n | n
Cc1ccccc1-c1ccc([C@@H]2[C@H]3CN(C(=O)Cc4ccccn4)CCCCN3[C@H]2CO)cc1 | x | x | n | n | n | n
COC(=O)C1=C(c2ccccc2)C[C@@H]2CC[C@H]1N2C(=O)N1CCOCC1 | n | n | n | n | 38 | n
Cc1nc2c(=O)n(C)c(=O)nc-2n(C)n1 | 189 | x | x | x | x | x
SMILES | PDI inh | C2C12 statin | ERp5 block | CFTR F508del cor | DENV2 CPE rescue | Cneo AK release
COC(=O)[C@H]1N[C@H]2c3ccc(C4=CCCC4)c(=O)n3C[C@H]2[C@@H]1CO | x | n | n | x | 128 | n
CC(C)c1oc(=O)cc2c1[C@@H](O)[C@H]1OC(=O)[C@@]3(C)C[C@@H](O)[C@@H](O)[C@@]2(C)C13 (stereo partly drawn) | n | 96 | n | n | 87 | n
CC(C)c1oc(=O)cc2c1[C@@H](O)[C@H]1OC(=O)[C@@]3(C)CC[C@@H](O)[C@@]2(C)C13 (stereo partly drawn) | n | n | n | n | n | n
COCC#Cc1ccc([C@@H]2[C@@H](CO)N3CCCCN(C(=O)Cc4ccccn4)C[C@@H]23)cc1 | x | x | n | n | n | n
CCCN1[C@@H]2Cn3c(ccc(-c4ccc(OC)cc4)c3=O)[C@H]1[C@@H](C(=O)OC)[C@@H]2CO | x | n | n | n | n | n
O=C(O)[C@@H]1[C@@H](CO)[C@@H]2Cn3c(ccc(C4=CCCC4)c3=O)[C@H]1N2C(=O)Cc1ccccn1 | x | n | n | n | n | n
C/C(=N\NC(=O)c1ccccc1)c1c(O)n(C2CCCCC2)c(=O)[nH]c1=O | n | 95 | n | n | n | n
Cc1c(P(=S)(c2ccccc2)c2ccccc2)[n+]2ccccc2n1C | n | n | n | n | 73! | n
O=C(NCc1cccnc1)Nc1ccc([N+](=O)[O-])cc1 | n | x | n | n | 36 | n
CCC(=NCc1cccnc1)c1c(O)n(C2CCCCC2)c(=O)[nH]c1=O | n | n | x | x | x | n
COc1ccc(NC(=O)c2cn(CCC#N)nc2-c2cccc([N+](=O)[O-])c2)cc1 | n | x | n | n | n | x
CC=Cc1ccc2n(c1=O)C[C@H]1[C@H](CO)[C@@H](C(=O)O)[C@@H]2N1S(=O)(=O)c1ccccc1F (mixture of isomers) | x | n | n | x | n | n
O=C(Cc1ccccc1)N1CCCCN2[C@@H](CO)[C@@H](c3ccc(-c4ccccc4)cc3)[C@@H]2C1 | x | x | n | n | n | n
COCC(=O)N1[C@@H]2Cn3c(ccc(C4=CCCC4)c3=O)[C@H]1[C@@H](C(=O)OC)[C@@H]2CO | x | n | n | n | u | n
CCC(=NCCO)c1c(O)n(-c2ccc(Cl)cc2)c(=O)[nH]c1=O | n | 114 | n | x | x | n
O=C(O)[C@@H]1[C@@H](CO)[C@@H]2Cn3c(ccc(-c4ccccc4)c3=O)[C@H]1N2S(=O)(=O)c1ccccc1F | x | n | n | n | n | n
COc1ccc(-c2ccc([C@@H]3[C@H](CO)N4CCCCN(C(=O)Cc5ccccc5)C[C@@H]34)cc2)cc1 | x | x | n | n | n | n
CN1CCN(CCOC2c3ccccc3CSc3ccc(Cl)cc32)CC1 (stereo not drawn) | 32 | n | x | n | x | n
CC[C@H](C)[C@@H]1NC(=O)CNC(=O)c2csc(n2)[C@H](C(C)(C)O)OC(=O)C(C)(C)[C@H](CCCC(C)(Cl)Cl)OC(=O)c2csc1n2 | x | n | n | n | n | 279
COC(=O)C1=C(c2ccc(OC(F)(F)F)cc2)C[C@@H]2CC[C@H]1N2C(=O)N1CCC(O)CC1 | n | n | n | n | n | n
O=C1NC(=O)C2C1C1(Cl)C(Cl)=C(Cl)C2(Cl)C1(Cl)Cl (stereo not drawn) | n | n | n | n | n | n
COC(=O)[C@H]1[C@H](CO)[C@H]2Cn3c(ccc(-c4ccccc4)c3=O)[C@@H]1N2CCc1ccccc1 | x | n | n | n | n | n
C[C@H](CO)N1C[C@H](C)[C@H](CN(C)C(=O)Oc2ccccc2)OCc2ccccc2-c2c(n(C)c3ccccc23)C1=O | x | x | n | n | n | x
O=C1C2CCCN2C(c2cccnc2)N1c1nccs1 (stereo not drawn) | n | 155 | x | x | x | n
